Screens (PubChem)
In the library only some 2.6% were active in any assay of this set; here they are far more common.
Ecoli rRNA inh: inhibitors of bacterial rRNA selective over humanized ribosomes; hit rate 1.6% among 350,000; E. coli WT GFP vs humanized-ribosome RFP mutants, fluorescence, 24 h; stronger effect = lower value; DMSO median 0, no signal -100; GFP signal change (wild-type ribosome), % (test concentration not listed);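 active = significant combined selectivity score with lowered wild-type GFP, culture density cut under 30%, mutant RFP and density less affected; inactive = any of these conditions unmet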
AF4-AF9 inh: inhibitors of human MLL-AF4/AF9 interaction; P42568; AlphaScreen, biotin-AF4 peptide binding to FLAG-AF9; inhibition, % at 10 µM; hit rate 0.47% among 350,000; AID 651704;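 active = every replicate reaching a set inhibition limit, whatever the replicate mean, cut at about 25% in these data; inconclusive = mean inhibition reaches that limit but some replicates miss it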;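 note: 0% = plate neutral control median and 100% = total signal loss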
Target sequence (P42568 whole entry, looked up): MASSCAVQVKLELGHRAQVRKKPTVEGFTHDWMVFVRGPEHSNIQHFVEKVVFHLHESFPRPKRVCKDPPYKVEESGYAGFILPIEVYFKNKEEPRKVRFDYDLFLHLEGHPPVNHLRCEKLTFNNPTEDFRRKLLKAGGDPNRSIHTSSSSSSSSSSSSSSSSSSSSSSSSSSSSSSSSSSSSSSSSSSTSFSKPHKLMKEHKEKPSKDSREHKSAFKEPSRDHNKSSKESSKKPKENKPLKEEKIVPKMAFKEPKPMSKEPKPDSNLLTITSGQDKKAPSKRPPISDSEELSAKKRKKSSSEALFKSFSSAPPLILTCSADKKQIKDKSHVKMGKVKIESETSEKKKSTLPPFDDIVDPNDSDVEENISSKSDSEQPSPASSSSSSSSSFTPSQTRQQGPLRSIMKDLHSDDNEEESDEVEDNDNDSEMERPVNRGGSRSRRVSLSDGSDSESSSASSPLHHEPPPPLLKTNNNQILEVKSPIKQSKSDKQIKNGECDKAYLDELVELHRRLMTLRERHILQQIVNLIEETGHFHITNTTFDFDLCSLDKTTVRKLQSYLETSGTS
RAD52 anneal inh: blocks human RAD52 DNA annealing | P43351 | recombinant RAD52 DNA annealing, FRET fluorescence | inhibition, % at 18.7 µM | hit rate 0.46% among 360,000;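 active = every replicate showing at least 50% inhibition; inconclusive = mean inhibition at least 50% but not in every replicate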
RAD54 inh: blocks human RAD54 Holliday junction branch migration; inhibition, % at 10.4 µM; Q92698; hit rate 0.14% among 360,000; FAM/BHQ fluorescence;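 active = mean normalized replicate activity at least 40 and at least half of replicates scoring 40 or more; inconclusive = only one of the two criteria met; inactive = mean below 40 and under half of replicates reaching 40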;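 note: 0% = median of neutral control wells and 100% = median of positive control wells; inhibitors cause a drop in the FAM fluorescence signal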
GSIS activator: GLuc luminescence reporter in INS-1E cells, primary screen for activators of glucose-dependent secretion of insulin; INS-1E GLuc reporter insulin secretion, 2-3 h; activation, % at 16.6 µM; hit rate 0.61% among 370,000; AID 743287;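 active = lowest replicate activation of at least 40%, so every replicate reaches that level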;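 note: 0% = median of neutral control wells and 100% = median of IBMX positive control wells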
E-selectin induc: induces E-selectin expression in human endothelial cells. P16581. HUVEC E-selectin immunofluorescence imaging; normalized: neutral wells 0, TNF-alpha wells 100. activation, % at 7.58 µM. hit rate 0.37% among 260,000;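 active = mean E-selectin-positive cell signal at least 10% of the positive control, reached in at least 60% of replicates, without over 20% cell loss; inconclusive = no rule given, readout overlaps actives, possibly toxicity-flagged; inactive = the rest, including those meeting only one limit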
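System: HUVEC, human umbilical vein endothelial cells; quantity: 3,000 cells/well; buffer or medium: EGM-2 medium, gelatin-coated wells; dosing: single-point compound dose; detection: immunofluorescence imaging; evaluation: % PE-positive cells; benchmarks: TNF-alpha, DMSO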
* hit, by the source's call; ? = inconclusive; . = no result given.

SMILES	Ecoli rRNA inh	AF4-AF9 inh	RAD52 anneal inh	RAD54 inh	GSIS activator	E-selectin induc
Cc1ccccc1S(=O)(=O)N1CCCCN2[C@H](C1)[C@@H](c1ccc(C#CCN(C)C)cc1)[C@@H]2CO	-5	-4	60*	-5	13	0
COc1ccc(/C=N/NC(=O)CCOc2ccccc2C)cc1OC	-5	3	-15	.	53*	-1
COc1ccc2c(=O)c(C(=O)NCCc3ccccc3)c[nH]c2c1	-27*	1	-9	2	2	0
COc1ccccc1NC(=O)N1CC[C@@H]2[C@H]1c1cc(-c3ccccc3)ccc1N(C)[C@@H]2CO	-8	0	52*	17	7	0
O=C(NC[C@@H]1CC[C@H]2[C@H](CN2Cc2cccc(Cl)c2)O1)C1CCC1	.	-3	2	.	.	.
Cc1cccc(-c2n[nH]c(=S)n2/N=C/c2cccs2)c1	-22*	0	-4	3	.	0
CS(=O)(=O)c1ncc(Cl)c(C(=O)Nc2ccc(OC(F)F)cc2)n1	-54	.	-7	4	59*	.
Cc1nc(-c2cccc(NC(=O)c3ccc(Cl)c(S(=O)(=O)N4CCCC4)c3)c2)cs1	-8	-7	-48	3	3	0
CCC(=O)N1CC[C@@H]2[C@@H](CO)Nc3ccc(C#Cc4ccc(F)cc4)cc3[C@@H]21	0	7	-13	7	-5	4
CN1C(=O)C2C3c4ccccc4C(c4ccccc43)[C@@H]2C1=O (some centres undefined)	7	0	-7	-22	71*	0
Brc1ccc(-c2csc(N/N=C/c3ccco3)n2)cc1	-38*	11	-2	1	-3	.
COc1ccc(NC(=O)Nc2ccc3c(c2)CC(=O)N([C@H](C)CO)C[C@@H](C)[C@H](CN(C)Cc2ccc(C(=O)Nc4ccccc4N)cc2)O3)cc1	5	-3	-15	.	-9	.
CCCCOC(=O)c1ccc(-c2ccc(/C=N/NC(=S)NCC)o2)cc1	.	.	.	.	159*	.
Cc1nc2ccccn2c1C(=O)CSc1cccc(Cl)c1	-57	1	-2	.	0	.
Cc1cccc(NC(=S)NC2CC3C=CC2C3)c1 (centres undefined)	-21*	-2	-14	-5	.	0
Cc1nc2ccccc2c2oc(C(=O)NCCCN3CCCC3=O)cc12	-6	-3	-4	8	14	0
COc1cccc(-c2ccc([C@@H]3[C@H](CO)N4C(=O)CN(C(=O)CN5CCOCC5)C[C@@H]34)cc2)c1	2	-1	-4	.	11	0
Cc1n[nH]c(C)c1N=Nc1ccc(Br)cc1	-36*	14	0	2	26	.
CC1CCN(C2=C(NS(=O)(=O)c3ccc(Cl)cc3)C(=O)c3ccccc3C2=O)CC1	9	14	-3	-9	5	4
COc1ccc(-c2cc(NC=O)c3ncc(-c4cccc(OC)c4)n3c2)cc1	0	-4	-37	0	25	0
Oc1ccc(N=Nc2ccccc2)cc1	-18	7	-29	3	-20	0
Cc1ccc(C(c2c(O)nc3n(c2=O)CCS3)c2c(O)nc3n(c2=O)CCS3)cc1	.	-4	-7	.	4	0
O=C(CN1C(=O)c2ccccc2S1(=O)=O)NCCSCc1c(F)cccc1Cl	-30*	-1	-16	-2	-4	.
O=C(C[C@@H]1CC[C@@H](NC(=O)Cc2cccnc2)[C@@H](CO)O1)Nc1ccccc1	1	-2	-5	.	3	0
Cc1noc(C)c1NC(=O)Nc1ccc2c(c1)C(=O)N([C@@H](C)CO)C[C@H](C)[C@H](CN(C)C(=O)Nc1cccc3ccccc13)O2	3	-2	-9	11	15	0
SMILES	Ecoli rRNA inh	AF4-AF9 inh	RAD52 anneal inh	RAD54 inh	GSIS activator	E-selectin induc
Cn1c(SCC(=O)N(Cc2ccccc2)C(C)(C)C)nc2ccccc21	-31*	12	-9	-6	4	.
CCOc1ccccc1C(=O)OCC(=O)NCCc1ccc(OC)cc1	-22*	0	1	4	5	0
O=C(CN1CCCc2ccccc21)N/N=C/c1ccc(O)cc1O	-15*	8	-70	-8	.	.
COc1cc(/C=C/C(=O)c2ccccc2O)cc(OC)c1OC	-17*	1	-5	0	-14	.
CCN(CC)c1ccc(C2C3CCCCC3(O)CCN2C(=O)c2cccs2)cc1 (centres undefined)	.	.	.	.	-16	.
Cc1ccc(S(=O)(=O)Nc2ccc3c(c2)C(=O)N([C@H](C)CO)C[C@@H](C)[C@H](CN(C)S(=O)(=O)c2cn(C)cn2)O3)cc1	1	1	10	3	0	0
CC1=CC(C)(C)N(C(=O)c2ccccc2)c2ccc(C)cc21	.	.	.	-1	.	.
CCOC(=O)CC(=O)CSc1ccc2nnc(-c3cccc(F)c3)n2n1	.	.	.	6	13	.
Cc1cc(N2C(=O)C(O)=C(C(=O)c3cccs3)C2c2ccc(F)cc2)no1 (centres undefined)	-26*	-2	-12	.	-4	.
COCC(=O)N[C@@H]1C=C[C@@H](CC(=O)NCc2ccc(Cl)cc2)O[C@H]1CO	5	0	-1	-1	5	0
Cc1ccccc1OCc1nc2ccccc2c(=O)n1/N=C/c1c[nH]c2ccccc12	7	3	-27	-5	-1	.
COc1ccc(NC(=O)N(C)C[C@@H]2Oc3ccc(NC(=O)Cc4ccccc4)cc3CC(=O)N([C@H](C)CO)C[C@H]2C)cc1	2	-1	-5	7	-8	336*
COc1ccc(CN(C)C[C@@H]2OCCCC[C@@H](C)Oc3ccc(NC(=O)Nc4ccc5c(c4)OCO5)cc3C(=O)N([C@H](C)CO)C[C@H]2C)cc1	1	20	55*	-4	-37	0
CC(=O)N1CCN(C(C)=O)c2ccccc21	8	36*	4	3	20	0
Cc1c(NS(=O)(=O)c2ccc(Br)cc2)c(=O)n(-c2ccccc2)n1C	0	-1	-5	-5	2	.
COc1cccc(CN(C(=O)/C=C/c2ccc(Cl)cc2)C2CCS(=O)(=O)C2)c1 (centres undefined)	-36*	7	-4	.	2	0
COc1cc2c(cc1OC)CN(C(=O)/C=C/c1ccccc1[N+](=O)[O-])CC2	-7	3	-13	-4	5	.
O=[N+]([O-])c1ccc(N2CCCCC2)cc1N1CCOCC1	-4	5	-5	.	45*	-2
CC(C)c1ccc(NC(=O)C(c2ccc3c(c2)OCO3)N2CCCCC2)cc1 (centres undefined)	-12	1	-17	-4	.	0
COC(=O)C1=C(C)Nc2nc(-c3ccccc3)nn2C1c1ccc(C)o1 (centres undefined)	-22*	6	-18	-8	-11	0
